Screening results from PubChem.
STAT1 blocker = reduces IFN-gamma driven STAT1 reporter signal; 200,000 tested, 0.35% active; NIH 3T3 STAT1-luciferase reporter, luminescence; inhibition, % at 5.5 µM;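 active = inhibition above a set limit, the mean inhibition across all tested compounds plus 3 SD, cut at about 34% in these data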;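 also: 0% = IFN-gamma with DMSO and 100% = IFN-gamma with 300 µM nifuroxazide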
STAT1 activator = activators of IFN-gamma induced STAT1 signaling; activation (% of control), % at 5.5 µM; 200,000 tested, 2.6% active; NIH 3T3 STAT1-luciferase reporter, luminescence; 100% = IFN-gamma alone, no compound;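 active = activation above the screen-wide mean activation plus 3 SD, cut at about 130% in these data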;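 also: raw ratio to IFN-gamma control signal so 100% means no change and 0% no light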
STAT3 inh-1 = inhibitors of IL-6 induced STAT3 signaling. U3A cells, IL-6 STAT3-luciferase reporter, luminescence; host cell line lacks STAT1. inhibition, % at 5.5 µM. 190,000 tested, 0.89% active;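 active = inhibition above the mean inhibition across all screened compounds plus 3 SD, cut at about 44% in these data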;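 also: 0% = DMSO only wells and 100% = 100 µM nifuroxazide control wells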
STAT3 act = activators of IL-6 induced STAT3 signaling; activation (% of control), % at 5.6 µM; U3A cells, IL-6 STAT3-luciferase reporter, luminescence; 100% = signal with IL-6 EC80 alone; 190,000 tested, 0.91% active;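 active = activation above the screen-wide mean of compound activation plus 3 SD, cut at about 130% in these data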;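 also: 0% = background luminescence of wells with medium and substrate only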
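Test system: human U3A cells carrying STAT3-luciferase construct; control set: IL-6-only wells as 100% reference; timing: compound pre-incubation 1 h before IL-6, then 6 h stimulation at 37 °C; also added: IL-6 stimulus at 33 ng/mL final; evaluation: % activation versus median of IL-6-stimulated wells; detection: reporter luminescence signal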
APP 5'UTR act = APP 5'UTR luciferase reporter activation. activation, % at 2 µM. 190,000 tested, 1% active. SH-SY5Y APP 5'UTR luciferase reporter, luminescence; zero percent = DMSO vehicle wells;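 active = activation above a set limit, based on mean plus 3 SD of controls, cut at about 140% in these data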
NF-kB neuron act = raises NF-kB expression in human neuronal cells | NF-kB reporter expression; stronger effect = higher value | fold change at 12.5 µM | 190,000 tested, 1.6% active; in the data active = fold change above about 3.3
STAT3 inh-2 = confirmation of STAT3 signaling inhibitors; shares compounds with STAT3 inh-1; U3A cells, IL-6 STAT3 luciferase reporter, luminescence; cell line lacks STAT1; inhibition, % at 5.7 µM; 1,200 tested, 45% active;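 active = inhibition above the hit cutoff computed for the primary STAT3 screen, cut at about 44% in these data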;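 also: 0% = IL-6 plus DMSO and 100% = IL-6 plus nifuroxazide control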
NFkB inh 2 = NF-kappaB inhibition in STAT3 inhibitor counter-screen; 1,200 tested, 36% active; inhibition, % at 5.7 µM; HEK293T NF-kB luciferase reporter, TNF-alpha induced; shares compounds with STAT3 inh-1;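 active = inhibition above the mean of solvent-only control wells plus 3 SD, cutoff set per campaign, cut at about 13% in these data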;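 also: 0% = TNF-alpha with DMSO and 100% = TNF-alpha with MG high control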
STAT1 inh 2 = inhibits STAT1, counter-screen to STAT3 inhibitors; shares compounds with STAT3 inh-1; NIH 3T3 STAT1-luciferase reporter, IFN-gamma induced, luminescence; inhibition, % at 5.7 µM; 1,200 tested, 27% active; AID 1317;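 active = inhibition above the mean plus 3 SD of solvent-only control wells, limit set per screening run, cut at about 16% in these data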;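 also: 0% = DMSO with IFN-gamma and 100% = nifuroxazide control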
Active calls of the source: *; · = no result given. Most compounds without a hit are left out; they make up all but 5.1% or so of the library.

SMILES | STAT1 blocker | STAT1 activator | STAT3 inh-1 | STAT3 act | APP 5'UTR act | NF-kB neuron act | STAT3 inh-2 | NFkB inh 2 | STAT1 inh 2
Cc1cc(C)c(S(=O)(=O)c2ccccc2)c(N2CCOCC2)n1 | 2 | 97 | -8 | 108 | -6 | 1.4 | · | · | ·
CCCOc1ccc(-c2nnc(-c3ccco3)o2)cc1 | 29 | 73 | 78* | 38 | 104 | 2.8 | 43 | 1 | -50
COCCCn1nnnc1SCC(=O)Nc1ccc2c(c1)OCCO2 | 4 | 96 | 8 | 103 | 9 | 1.4 | · | · | ·
O=C(O/N=C1\CCS(=O)(=O)c2sccc21)C1CC1 | -4 | 102 | 3 | 103 | 14 | 1 | · | · | ·
N#CCn1cnc2sc(-c3ccccc3)cc2c1=O | -27 | 123 | 11 | 94 | 19 | 1.7 | · | · | ·
COc1ccc(C(=O)COC(=O)c2ccc(N(C)C)cc2)cc1 | -16 | 113 | 7 | 98 | 13 | 1.1 | · | · | ·
CC(=O)c1cn(CC(=O)Nc2cccc(C)c2C)c2ccccc12 | 29 | 72 | 49* | 60 | -5 | 0.8 | 44* | 15* | 23*
CCOc1ccc(NC(=O)N2CCN(c3nc4ccccc4s3)CC2)cc1 | 25 | 77 | 55* | 57 | 3 | 1.1 | 39 | 3 | 17*
COc1ccc(-c2nsc3c(N4CCCC4)ncnc23)cc1 | -26 | 124 | 53* | 60 | 156* | 0.95 | 26 | 5 | -74
O=C(NC(=S)N1CCCCCC1)c1ccc(Cl)cc1Cl | 3 | 96 | 15 | 92 | 21 | 1 | · | · | ·
Cc1cc(C(=O)Cn2cc(C(F)(F)F)ccc2=O)c(C)n1-c1ccccc1 | -2 | 102 | 7 | 93 | 4 | 1.2 | · | · | ·
O=S(=O)(c1cccs1)N1CCN(Cc2nc3ccccc3s2)CC1 | 13 | 88 | -24 | 124 | 5 | 0.96 | · | · | ·
Cc1ccc(OCCN2CCN(C(=O)CCC(=O)Nc3nnc(C(C)C)s3)CC2)cc1 | 9 | 92 | 50* | 62 | -16 | 1.7 | 42 | 7 | 3
Cc1cnc(C(=O)Nc2ccc(F)c(F)c2)cn1 | -19 | 118 | 15 | 92 | 6 | 2.2 | · | · | ·
COc1ccc(C(=O)N/N=C/C(Br)=C/c2ccccc2)cc1 | 11 | 90 | 2 | 97 | -24 | 0.99 | · | · | ·
Cc1ccc(N2C(=O)c3cccc4c(C(=O)O)ccc(c34)C2=O)cc1 | -5 | 105 | 13 | 96 | 12 | 1.3 | · | · | ·
Cc1ccc2ncccc2c1NS(=O)(=O)c1ccccc1 | 4 | 96 | 2 | 101 | 12 | 0.84 | · | · | ·
O=C(Nc1ccc2oc(-c3ccccc3)nc2c1)c1ccncc1 | -6 | 105 | 46* | 67 | 28 | 1.1 | 35 | 3 | -8
C1=C(CCNc2ncnc3c2[nH]c2ccccc23)CCCC1 | 29 | 74 | 83* | 32 | 25 | 0.66 | 78* | 41* | 32*
Cc1cc(C(=O)CSc2nc(N)cc(=O)[nH]2)c(C)n1-c1ccc(OC(F)F)cc1 | 32 | 70 | 64* | 49 | -5 | 1.3 | 74* | 19* | 25*
CC(=O)N1CCc2c(sc(NC(=O)c3ccc([N+](=O)[O-])o3)c2C#N)C1 | -16 | 115 | 58* | 54 | -62 | 1 | 27 | -19 | 22*
COc1cc(-c2nc(-c3ccccn3)no2)cc(OC)c1OC | -18 | 116 | 11 | 96 | 119 | 1.7 | · | · | ·
O=C(O)c1ccc(Cn2cc(Cl)cn2)cc1 | 4 | 96 | 8 | 97 | -43 | 1.1 | · | · | ·
CCN(C1CCCCC1)S(=O)(=O)c1ccc(S(=O)(=O)NCc2ccncc2)cc1 | 21 | 81 | 62* | 51 | 19 | 0.86 | 43 | 15* | 25*
Cc1ccc2nc(-c3cc(N)cc(N)c3)oc2c1 | 3 | 97 | 43* | 65 | -38 | 0.95 | 25 | 5 | -15
SMILES | STAT1 blocker | STAT1 activator | STAT3 inh-1 | STAT3 act | APP 5'UTR act | NF-kB neuron act | STAT3 inh-2 | NFkB inh 2 | STAT1 inh 2
C=CCn1c(COc2cc(C)ccc2C(C)C)nnc1SCC(=O)c1c(N)n(C)c(=O)n(C)c1=O | 6 | 95 | 10 | 99 | 10 | 1.5 | · | · | ·
O=C(CC(Nc1ccccc1Cl)C(=O)O)c1ccccc1 (centres undefined) | -31 | 127 | 62* | 49 | 172* | 0.61 | 16 | -41 | -131
Cc1ccccc1CC1(CO)CCCN(C(=O)c2ccc3ncccc3c2)C1 (centres undefined) | -1 | 101 | -5 | 104 | 2 | 0.87 | · | · | ·
COc1cccc(N(C(=O)CCl)C(C(=O)NCCc2ccccc2)c2cccs2)c1 (centres undefined) | 18 | 84 | 63* | 47 | -4 | 0.12 | 95* | 22* | 25*
CCN1CCN(C(=O)c2cc(COc3ccc4ncccc4c3)on2)CC1 | 22 | 78 | 45* | 65 | 6 | 1.1 | 42 | 12 | 18*
CC(C)Oc1ccc(C(=O)Nc2nnc(SCC(=O)N3CCOCC3)s2)cc1 | 21 | 81 | 70* | 40 | 88 | 1.1 | 74* | 57* | 50*
CCCCOc1ccc(/C=C/C(=O)OCC(=O)NC(=O)NCC(C)C)cc1OCC | -6 | 105 | -5 | 101 | -10 | 1.1 | · | · | ·
CC(=O)c1cnc2cc(C)nn2c1C | -13 | 112 | -8 | 112 | -1 | 1 | · | · | ·
CC(C)Cn1c(N)c(C(=O)COC(=O)CCc2nc3ccccc3s2)c(=O)n(C)c1=O | 25 | 76 | 70* | 41 | -8 | 0.82 | 74* | 8 | 16
CCCc1nnc(NC(=O)CCC(=O)N2CCN(CCOc3ccc(C)cc3)CC2)s1 | 10 | 91 | 50* | 62 | 12 | 0.74 | 40 | 2 | 1
CC(C(=O)Nc1ccc(S(N)(=O)=O)cc1)N1CCc2ccccc21 (centres undefined) | 3 | 96 | -3 | 103 | 15 | 1.1 | · | · | ·
CC(C)CC1NC(=O)N(CC(=O)NC2CCCc3ccccc32)C1=O (centres undefined) | -2 | 102 | 4 | 96 | 20 | 0.96 | · | · | ·
CC12CCC(C/C1=N/NC(=O)Nc1ccccc1)C2(C)C (centres undefined) | -4 | 103 | -4 | 104 | 12 | 1.5 | · | · | ·
CN(C)c1ccc(NC(=O)c2cnsn2)cc1 | 19 | 81 | 50* | 59 | 86 | 1.1 | 16 | -14 | -36
O=C(COC(=O)c1ccccn1)Nc1ccc2c(c1)OCO2 | -6 | 104 | -7 | 110 | 1 | 1.8 | · | · | ·
COc1ccc([N+](=O)[O-])cc1NC(=O)C1CCCCC1C(=O)O (centres undefined) | 4 | 96 | 7 | 98 | 16 | 1.1 | · | · | ·
Cc1ccccc1OCCCCn1cnc2ccccc21 | 9 | 93 | 61* | 50 | 22 | 1.1 | 52* | 12 | 14
NC(=O)c1ccccc1N/C=C/C(=O)c1ccc(Cl)cc1Cl | -23 | 121 | 62* | 49 | 174* | 5.9* | 22 | -4 | -85
